In article PMC6246805 (SLAS discovery : advancing life sciences R & D, 2018):
Structures can show the parent of a compound that is named as a salt.

Assays:
[1] = biological target: T1, aerobactin synthetase IucA (Klebsiella pneumoniae, UniProt A0A1A9TA96); format: biochemical, hypervirulent K. pneumoniae hvKP1; conditions: for inhibition of IucA in pilot screen and follow-up: pilot screen of 4,400 bioactives, enzyme-initiated protocol; for effect of increasing IucA concentration on apparent potency: 20, 200, or 2,000 nM IucA; for effect of increasing IucA concentration on apparent potency / effect of 1 h pre-incubation with IucA on apparent potency: MG assay; for effect of 1 h pre-incubation with IucA on apparent potency: compared to reactions without pre-incubation
IucA [2] = assay: Fluorescence-based thermal shift assay; format: binding, hypervirulent K. pneumoniae hvKP1; conditions: substrates ATP (1.5 mM) and citrate (1.5 mM)
In short: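 Purified IucA (10 μg per sample) with 5× SYPRO Orange, in the more concentrated buffer used for substrate runs: 50 mM HEPES, 150 mM NaCl, 0.2 mM TCEP, pH 7.5. ATP and citrate were each at 1.5 mM. Samples were heated from 25 to 99 °C over 45 min in a real-time PCR instrument, reading fluorescence (ex 545/em 568 nm) every 0.5 °C. TM was taken as the maximum of the first derivative of the melt curve.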

IucA [3] = conditions: read-out: KM for IucA; cited from earlier work
bacterial IspE kinase = conditions: cited from earlier work
[4] = biological target: T1, aerobactin synthetase IucA; assay: Orthogonal luminescence; format: biochemical, hypervirulent K. pneumoniae hvKP1; conditions: 30 min pre-incubation, substrate-initiated
[5] = ref PubChem database; cited from earlier work
human RAD51 recombinase = conditions: cited from earlier work
RecA = conditions: cited from earlier work

O=C(O)c1cc[c]([Hg][Cl])cc1 [4-chloromercuribenzoic acid, reference compound]
inhibition of IucA in pilot screen and follow-up [1]: identified in the initial screen

O=c1c2ccccc2[se]n1-c1ccccc1 [Ebselen, reference compound]
inhibition of IucA in pilot screen and follow-up [1]: identified as an inhibitor

O=C([O-])c1ccccc1-c1c2cc(Br)c(=O)cc-2oc2[c]([Hg+])c([O-])c(Br)cc12.[Na+].[Na+].[OH-] [Merbromin, reference compound]
inhibition of IucA in pilot screen and follow-up [1]: identified in the initial screen

Nc1ncnc2c1ncn2[C@@H]1O[C@H](COP(=O)(O)OP(=O)([O-])OP(=O)([O-])O)[C@@H](O)[C@H]1O.[Na+].[Na+] [ATP, adenosine triphosphate disodium salt hydrate]
shift in the melting temperature (TM) of IucA (IucA [2]): +2–5 °C
Km (IucA [3]): 130 ± 30 µM

O=C(O)CC(O)(CC(=O)O)C(=O)O [citrate, sodium citrate tribasic dihydrate]
Km (IucA [3]): 180 ± 30 µM

COc1ccc(-n2c(-c3cccnc3)nc3ccccc3c2=O)cc1 [CB04]
inhibition of IspE kinase (bacterial IspE kinase): potent inhibitors

CC(=O)[O][Hg][c]1ccccc1 [phenylmercuric acetate, reference compound]
inhibition of IucA in pilot screen and follow-up [1]: identified in the initial screen

CC1=NN(c2nc(-c3ccc(Cl)cc3)cs2)C(=O)/C1=C\c1ccc2c(c1)OCO2 [CB02]
effect of increasing IucA concentration on apparent potency [1]: apparent potency was reduced
effect of 1 h pre-incubation with IucA on apparent potency [1]: increased apparent potency
dose-dependent activity, primary substrate-initiated MG assay ([1]; purchased compounds, substrate-initiated protocol): highest potency
dose-dependent activity, secondary luminescence assay [4]: most potent dose-dependent activity
reported active in unique PubChem bioassays [5]: 2 out of 8

O=c1c2ccccc2nc(/C=C/c2cccnc2)n1Cc1ccccc1 [CB06]
effect of increasing IucA concentration on apparent potency [1]: apparent potency was reduced
effect of 1 h pre-incubation with IucA on apparent potency [1]: increased apparent potency
inhibition of human RAD51 recombinase (human RAD51 recombinase): inhibitor
inhibition of E. coli RecA (RecA): did not inhibit

O=c1c2ccccc2nc(-c2cccnc2)n1-c1ccc(Br)cc1 [CB05]
inhibition of IspE kinase (bacterial IspE kinase): potent inhibitors

C[CH2][Hg][S]c1ccccc1C(=O)[O-].[Na+] [thiomersal, reference compound]
inhibition of IucA in pilot screen and follow-up [1]: identified in the initial screen
